L major viab = Leishmania major promastigote growth inhibition, primary screen | AID 1063, 2008 | inhibition, % at 10 µM | hit rate 9% among 200,000 | Leishmania major promastigotes, resazurin fluorescence viability; in the data active = inhibition above about 50%;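 note: promastigotes grown with compound for 44 hours at 28 °C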
Dynein transport = inhibitors of GR-EGFP nuclear translocation, primary screen, dynein cargo transport inhibitor project, imaging, high-content, 3617.4 mouse cells; test concentration mostly 20 µM; stimulated with dexamethasone, 1 µM; stronger effect = lower value; z-score, hits read low; hit rate 0.47% among 220,000; AID 1381, 2008;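 active = plate z-score of nuclear minus cytoplasmic receptor signal below a set negative limit, without overly bright fluorescence or cell loss, cut at about -3.5 in these data, passing the limit was not always enough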;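 note: z-score of nuclear minus cytoplasmic ring GR-EGFP intensity difference per well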
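Buffer or medium: tet-free, stripped-serum medium; reagent: dexamethasone at 1.0 µM final, 30 min; incubation: 48 h induction, 1 h compound, 30 min dex at 37 °C; measured by: formaldehyde fixation, Hoechst nuclear stain, 10x automated fluorescence imaging; read-out: nuclear-to-cytoplasmic GR-EGFP distribution per well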
CHOP inh = inhibitors of CHOP promoter induction, primary screen, cell-based, unfolded protein response, luciferase reporter | CHO-K1 CHOP-promoter luciferase, tunicamycin-induced, 15-18 h | AID 2732, 2010 | inhibition, % at 10 µM | hit rate 3.8% among 220,000;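 active = compounds that reduced the stress-induced luciferase reporter signal by more than about 70% of percent inhibition, limit read from the data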;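 note: 0% = tunicamycin plus vehicle and 100% = wells without tunicamycin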
Autophagy HCS = autophagy modulators in MEF cells, primary screen, imaging, high-content, MEF GFP-LC3 | AID 463193, 2010 | hit rate 0.98% among 190,000 | MEF GFP-LC3 puncta imaging; test concentration mostly 10 µM | calls only at 10 µM (by protocol);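 active = percentage of spot-positive cells more than 3 SD above its plate mean, without a fluorescence outlier flag or 80% toxicity; inconclusive = no clear call, values can overlap the other calls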;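 note: spot-positive cell cutoff set from DMSO-treated cells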
MT stabilizer = microtubule stabilizers in HeLa cells, primary screen, imaging, high-content imaging; % tubulin-high responders, % at 10 µM; hit rate 0.83% among 200,000; HeLa tubulin immunostaining HCS, 24 h; share of cells brighter than vehicle mean+2SD;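 active = plate Z-score above 3 for both tubulin-high and condensed-nucleus cell shares, with cell loss under 80%, at 10 µM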;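 note: anti alpha tubulin signal scored within the nucleus-defined area of each cell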
b-catenin transl = modulators of beta-catenin nuclear translocation, primary screen, imaging, HeLa cells, immunofluorescence, high-content; nuclear translocation activity, % at 5 µM; hit rate 0.3% among 190,000;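 active = nuclear translocation activity above 50% at 5 µM, with a well cell count of 50 or more; inconclusive = wells under 50 cells across six images, flagged as toxic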;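 note: per-cell ratio of nuclear to cytoplasmic median beta-catenin stain intensity; plate controls were DMSO negative control for no effect and GSK-3 inhibitor IX positive control for full effect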
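Test system: HeLa cells, endogenous beta-catenin; Compound: single 5 µM dose plus 0.02–20 µM confirmation series; Times: compound exposure 24 h at 37°C; Signal: fluorescence imaging of beta-catenin antibody stain plus DAPI; Read-out: % activation, nuclear-to-cytoplasmic median beta-catenin signal ratio per cell.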
Lmaj promast 1uM = Leishmania major promastigote growth inhibition, confirmation, 1 µM repeat of primary hits; hit rate 13% among 1,100; L. major promastigote growth, resazurin fluorescence, 48 h; AID 1258, 2008; shares compounds with L major viab; inhibition, % at 1 µM;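 active = inhibition above about 50% in both repeat tests, limit read from the data; inconclusive = one repeat under the set limit, the other over it; inactive = both repeats under the set limit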
Dynein confirm = dynein cargo transport inhibitors, GR-EGFP translocation, confirmation, imaging, high-content imaging, GR-EGFP cells | shares compounds with Dynein transport | 3617.4 GR-EGFP nuclear translocation imaging, dexamethasone-induced | calls only at 20 µM | hit rate 69% among 1,000;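 active = inhibition of receptor movement into the nucleus at or above a set limit in both runs, with normal cell brightness and cell count; inconclusive = limit reached in only one run, brightness and count normal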;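 note: dexamethasone at 1 µM final in well for 30 min; nuclear minus cytoplasmic GR-EGFP mean intensity difference in channel 2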
CHOP confirm = retest of CHOP induction inhibitors, confirmation, cell-based; hit rate 45% among 2,100; CHO-CHOP promoter luciferase reporter, tunicamycin-induced, luminescence; shares compounds with CHOP inh; inhibition, % at 10 µM; AID 504437, 2011;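 active = mean of three repeat readings of reporter signal inhibition above a set limit, cut at about 70% in these data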;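 note: 0% = tunicamycin plus vehicle and 100% = wells lacking tunicamycin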
Active calls of the source: *; i = inactive; ? = inconclusive; / = no result given; + = active, no number. Most compounds without a hit are left out; they make up all but 12% or so of the library.

SMILES | L major viab | Dynein transport | CHOP inh | Autophagy HCS | MT stabilizer | b-catenin transl | Dynein confirm | others
COCCCN1CCN(c2nnc3n2-c2sc(Br)cc2C(c2ccccc2Cl)=NC3)CC1 | 97.2* | -0.0593 | -22.4 | i | 2.3 | / | / | Lmaj promast 1uM=79.4*
CSc1nnc(OC(=O)N(C)C)n1-c1ccc(Cl)cc1 | / | -1.23 | -0.7 | / | / | -3.7 | /
O=C1NC(=O)N(Cc2ccccc2)C(=O)/C1=C/C=C/c1ccco1 | / | -6.01* | 11.6 | / | / | 1.1 | +
NC(=O)CI | / | / | -11.0 | / | / | / | /
Cc1ccc(NC(=O)CN2C(=O)CN=C(c3ccccc3)c3cc(Cl)ccc32)cc1 | 61.1* | 0.42 | 107.0* | i | 2.8 | / | / | Lmaj promast 1uM=4.3;CHOP confirm=33.9
CC1=CC2/C=C(\C)CCC(O)C(O)/C=C/C(=O)C23C(=O)NC(CC(C)C)C3C1C (stereo unspecified) | 97.4* | 0.0864 | 105.5* | i | 33.7 | 5.2 | / | Lmaj promast 1uM=48.2;CHOP confirm=125.0*
O=[N+]([O-])c1ccc(O[C@@H]2O[C@H](CO)[C@@H](O)[C@H](O)[C@H]2F)c([N+](=O)[O-])c1 | / | / | 18.9 | / | / | / | /
CCN(CC)c1ccc(/C=C/[N+](=O)[O-])cc1 | 68.8* | -4.24* | -77.7 | i | 1.8 | -2.8 | +
O=c1[nH]c(=S)n(C2CC2)c(O)c1C=NCCc1ccccc1 | / | -0.197 | 11.6 | / | / | -3.8 | /
COc1ccc(CCn2c(O)c(C=NCCCN(C)C)c(=O)[nH]c2=O)cc1OC | -5.3 | -0.402 | 2.8 | i | 3.0 | / | /
CCOc1ccc(CC2C(=O)NC(=O)N(c3ccc(CC)cc3)C2=O)cc1 (stereo unspecified) | -7.2 | 1.64 | -5.7 | i | 1.0 | 3.3 | /
COc1cc(/C=C/[N+](=O)[O-])ccc1O | 96.7* | -5.67* | 63.1 | i | 4.5 | -2.1 | +
COc1cc([C@@H]2c3cc4c(cc3[C@@H](OC)[C@H]3COC(=O)[C@H]23)OCO4)cc(OC)c1O | / | -0.134 | -1.9 | / | / | 38.6 | /
CC(=O)OC1(c2ccccc2)CCN(C)C(C)C1C (stereo unspecified) | -2.3 | 1.31 | 13.7 | i | 4.3 | -1.0 | /
C[C@H]1CC[C@@]2(C)[C@@H](CC[C@@H]3[C@@H]2CC[C@]2(C)[C@@H](O)CC[C@@H]32)C1 | / | -0.955 | 31.7 | / | / | 0.8 | /
CC(C)c1ccc(N2C(=O)NC(=O)/C(=C\C=C\c3ccco3)C2=O)cc1 | 66.6* | -3.91* | 104.5* | i | 5.5 | 1.2 | +
CCN1C(=O)C(=C/C=C/c2ccco2)C(=O)N(CC)C1=S | -0.8 | -4.48* | -11.3 | i | 3.3 | 0.9 | +
CC(=O)OC(C)(C)/C=C/C(=O)[C@](C)(O)[C@H]1[C@H](O)C[C@@]2(C)[C@@H]3CC=C4[C@H](C[C@H](O)C(=O)C4(C)C)[C@]3(C)C(=O)C[C@]12C | 52.1* | -3.66* | 28.9 | ? | 40.0* | / | ?
CCOC(=O)c1c(C)[nH]c(C(=O)C(Cc2ccccc2)N(C)C)c1C (stereo unspecified) | 98.9* | -0.717 | 5.5 | i | 1.8 | 2.9 | / | Lmaj promast 1uM=-8.4
COc1ccccc1OCC(=O)N1CCN(Cc2ccc3c(c2)OCO3)CC1 | 10.7 | -0.539 | 46.2 | i | 1.7 | -0.4 | /
CCOCCN1CCN(c2nnc3n2-c2ccc(Cl)cc2C(c2ccccc2Cl)=NC3)CC1 | 99.1* | 0.403 | 17.2 | i | 3.6 | 2.6 | / | Lmaj promast 1uM=51.3*

Bioassay records from PubChem.
